Most compounds without a hit are left out; they make up all but 3.5% or so of the library.
MrgX1 PAM – human MrgX1 positive allosteric modulation, primary screen. Q96LB2. MrgX1-HEK293, Fluo-4 calcium flux, FDSS; hits give high values. B-score at 10 µM. 0.63% of 310,000 active. AID 588675;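 active means plate-corrected calcium response at least 3 library SD above typical, normal starting fluorescence, not activating the receptor alone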;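 further: compound read alongside a low EC10 to EC30 dose of BAM8-22 agonist; peak minus trough fluorescence over baseline measured at the second addition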
MrgX1 antag – blocks BAM8-22 activation of human MrgX1 receptor; Q96LB2; MRGX1-HEK293 calcium flux, Fluo-4, BAM8-22 antagonism; hits give low values; B-score at 10 µM; 1.3% of 310,000 active;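 active means calcium-response B-score plate-corrected more than 3 library SD below zero, starting fluorescence within 5 deviations, no agonist response on first addition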;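 further: peak minus trough fluorescence over baseline after final BAM8-22 challenge near maximal dose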
RGS4 block – inhibitors of human RGS4 | P49798 | HEK293 M3R/RGS4 inducible, Fluo-4 calcium flux; hits give high values; triggered by carbachol at its EC20 | B-score at 10 µM | 0.45% of 310,000 active;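 active means B-score, a plate-corrected calcium signal, over three deviations above library mean, with baseline fluorescence within five deviations of library mean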;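 further: RGS4 expression induced by doxycycline in cells with stable M3 receptor; B-score is computed from the integrated fluorescence ratio over baseline after carbachol; higher B-score means a larger calcium signal and so more RGS4 inhibition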
Target sequence (P49798 whole entry, looked up): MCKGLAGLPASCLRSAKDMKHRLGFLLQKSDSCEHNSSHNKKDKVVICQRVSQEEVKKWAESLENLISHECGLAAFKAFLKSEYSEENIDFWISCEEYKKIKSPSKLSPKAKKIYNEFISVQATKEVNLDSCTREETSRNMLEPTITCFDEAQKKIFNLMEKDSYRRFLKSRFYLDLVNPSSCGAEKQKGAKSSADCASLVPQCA
MrgX1 agonist – human MrgX1 receptor agonism, primary screen. 0.44% of 310,000 active. MrgX1-HEK293 cells, Fluo-4 calcium fluorescence, agonist mode; hits give high values. Q96LB2. B-score at 10 µM. AID 588627;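 active means calcium response B-score plate-corrected fluorescence ratio at least 3 library SD, with starting fluorescence B-score inside 5 SD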
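Test system: Stable human MrgX1 HEK293 cell line | Schedule: Overnight plating before 1 h dye loading | Read-out basis: Baseline-normalised fluorescence change ratio, B-scored | Detection: Kinetic calcium dye fluorescence, Fluo-4 NW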
RGS4 pot – potentiators or activators of RGS4 | HEK293 M3R/inducible RGS4, carbachol calcium flux Fluo4; hits give low values | B-score at 10 µM | 0.92% of 310,000 active;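 active means B-score of the integrated calcium signal more than 4 SD below the library mean, with starting fluorescence not abnormally high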;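 further: negative B-score means reduced calcium response which marks RGS4 activation or potentiation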
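Material: Inducible-RGS4 HEK293 cells carrying M3 receptor; also added: carbachol at ECmax as muscarinic agonist stimulus; incubation: compound preincubation 20 min at room temperature before agonist; signal: Fluo4-AM (2 µM) calcium-flux fluorescence, kinetic read; measure: integrated calcium ratio converted to B score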
RGS4 inh valid – validation of RGS4 inhibitors; shares compounds with RGS4 block; HEK293 M3R/RGS4, carbachol calcium Fluo-4 fluorescence; carbachol added at its EC20; 0 = buffer wells, 100 = carbachol control; calcium response, % at 10 µM; 65% of 1,700 active; AID 492999;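 active means duplicate-averaged calcium response above the buffer-only control mean plus 5 SD of those controls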;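 further: integrated fluorescence ratio F max minus min over baseline F0; higher response in RGS4-induced cells means RGS4 inhibition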
RGS4 uninduced – non-induced cell nonspecific activity of RGS4 inhibitors. 20% of 1,900 active. shares compounds with RGS4 block. activity (percent), % at 10 µM. HEK293 M3R non-induced, carbachol calcium Fluo-4; submaximal (EC20) carbachol stimulus; buffer wells 0%, carbachol control wells 100%; call rule not given here;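 further: RGS4 induction absent so cells express M3R without RGS4; higher means more calcium signal and flags a non-specific hit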
M3R basal Ca ctr – signal in non-induced cells without carbachol, RGS4 inhibitor counter-screen; calcium response (agonist-mode artifact), % at 10 µM; shares compounds with RGS4 block; 22% of 1,900 active; HEK293 M3R/RGS4 non-induced, Fluo-4 calcium, no carbachol; normalised: buffer wells 0%, carbachol wells 100%;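 active means duplicate-averaged calcium rise in uninduced cells above buffer wells' mean plus 5 SD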
A number is an active result; - = inactive; . = no result given.

SMILES	MrgX1 PAM	MrgX1 antag	RGS4 block	MrgX1 agonist	RGS4 pot	RGS4 inh valid	RGS4 uninduced	M3R basal Ca ctr
COc1ccc(/C=N/NC(=O)c2nnn(-c3nonc3N)c2-c2cccc(OC)c2)cc1	7.2	-	-	-	-	.	30%	8.0%
Cc1ccc(C(=O)CC(SCC(=O)O)c2ccc([N+](=O)[O-])cc2)cc1 (stereo not drawn)	-	-	6.3	-	-	11%	36%	-
Cc1ccc(-c2nc(S(=O)(=O)c3ccc(C)cc3)c(SCC(N)=O)o2)cc1	-	-	-	-	-	.	.	.
O=C(CSc1nnc2ccccn12)NNC(=O)c1ccc(Br)cc1	-	-	-	-	-	.	.	.
O=C(CC(SCCO)c1ccc([N+](=O)[O-])cc1)c1ccco1 (stereo not drawn)	-	-	5.4	-	-	11%	-	-
COc1cccc(-n2nnnc2SCC(=O)Nc2ccccc2OC)c1	-	-	-	-	-	.	.	.
COc1ccc2c(c1)c1ncn(CCN3CCCC3)c(=O)c1n2C	-	-	-	-	-	.	.	.
O=C(NCC(c1ccco1)N1CCCC1)c1sc2ccccc2c1Cl (stereo not drawn)	-	-	-	-	-	.	.	.
C/C(=N\NC(=O)c1ccn(C)n1)c1ccc(NC(=O)c2cccc(F)c2)cc1	-	-	-	-	-	.	.	.
Cc1cc(C)c(C(N)=O)c(Nc2cccc3ccccc23)n1	-	-	-	-	-	.	.	.
CCOc1ccc(C(=O)C[n+]2ccc(C(=O)NCc3ccccc3)cc2)cc1	-	-	-	-	-	.	.	.
O=C1NN(c2ccccc2)C(=O)/C1=C/c1ccc(Sc2cccc3ccccc23)o1	-	-	12.5	-	-	-	-	-
O=C(c1ccc(COCC(F)(F)F)o1)N1CCCC1	-	-	5.91	-	-	-	-	-
Cc1nnc(N/N=C/c2cc([N+](=O)[O-])c(N3CCC(C)CC3)cc2N2CCC(C)CC2)n1N	-	-	4.9	-	-	9.5%	36%	-
Clc1ccc(-c2ccc(C=Nc3ccc(N4CCOCC4)cc3)o2)c(Cl)c1	-	-	5.4	-	-	-	-	16%
COc1cccc(-c2c(C(=O)N/N=C/c3cccs3)nnn2-c2nonc2N)c1	-	-7.6	-	-	-	.	40%	-
CCOC(=O)C1CCN(S(=O)(=O)c2ccc3c(c2)CCCN3C(C)=O)CC1	-	-	-	-	-	.	.	.
CCOC(=O)/C(C#N)=C/c1cn(CCC(=O)O)nc1-c1ccccc1	-	-	-	-	-	-	-	-
O=C(Nc1cccc2cccnc12)C1CCCC1	-	-	-	-	-	.	.	.
O=C(O)c1cccc(Nc2ncnc3ccccc23)c1	-	-	-	-	-	.	.	.
COCCCNC(=O)CN1C(=O)COc2ccc(S(=O)(=O)N3CCCCCC3)cc21	-	-	-	-	-	.	.	.
Oc1c(Br)cc(Br)cc1C=Nc1ccc2c(c1)OCCO2	-	-	5.8	-	-	-	-	74%
Cc1cc2cc(C(c3nnnn3Cc3ccccc3)N3CCc4ccccc43)c(=O)[nH]c2cc1C (stereo not drawn)	-	-	-	-	-	.	-	7.0%
CCOC(=O)CSc1ncc(OC)c(Sc2ccc(OC)cc2)n1	-	-	-	-	-	.	.	.
Cc1ccc(NC(=O)CNC(=O)Cn2cnc3sc(C)c(C)c3c2=O)cc1F	-	-	6.9	-	-	19%	48%	-
CCOC(=O)/C(C#N)=C/c1cn(CCC(=O)O)nc1-c1cccc(Br)c1	-	-	-	-	-	.	-	-
S=c1nccc(-c2cccs2)[nH]1	-	-	-	-	-	.	.	.
O=C1C=CC(O)(c2cc(=O)c3c(O)cc(O)cc3o2)C=C1	-	-	26	-	-	78%	30%	-
Cc1ccc(C(=O)Nc2cccc(C(=O)NCc3ccccc3)c2)o1	-	-	-	-	-	.	.	.

Compound activity (PubChem)
